Reference: ChEMBL document CHEMBL3425464, “HM30181 Derivatives as Novel Potent and Selective Inhibitors of the Breast Cancer Resistance Protein (BCRP/ABCG2)” (J Med Chem, 2015)

Tests used:
[1] = biological target: Multidrug resistance-associated protein 1 (Homo sapiens, UniProt P33527); test: Inhibition of MRP1 in human H69AR cells at 10 uM pre-incubated for 30 mins followed by calcein AM addition and further incubated for 60 mins by calcein AM assay; conditions: 1 h
[2] = Solubility in water; assay type: physicochemical; conditions: buffer
BCRP (ABCG2) [3] = biological target: T1, BCRP (ABCG2) (Homo sapiens, UniProt Q9UNQ0); test: Inhibition of GFP-tagged human BCRP expressed in MDCK2 cells pre-incubated for 30 mins followed by Hoechst 33342 addition and further incubated for 120 mins by Hoechst 33342 accumulation assay relative to XR9577; assay type: cell-based, MDCK-II; conditions: MDCK2 cells expressing GFP-tagged human BCRP, probe Hoechst 33342, read-out: Imax
T1 sequence (Q9UNQ0 whole entry): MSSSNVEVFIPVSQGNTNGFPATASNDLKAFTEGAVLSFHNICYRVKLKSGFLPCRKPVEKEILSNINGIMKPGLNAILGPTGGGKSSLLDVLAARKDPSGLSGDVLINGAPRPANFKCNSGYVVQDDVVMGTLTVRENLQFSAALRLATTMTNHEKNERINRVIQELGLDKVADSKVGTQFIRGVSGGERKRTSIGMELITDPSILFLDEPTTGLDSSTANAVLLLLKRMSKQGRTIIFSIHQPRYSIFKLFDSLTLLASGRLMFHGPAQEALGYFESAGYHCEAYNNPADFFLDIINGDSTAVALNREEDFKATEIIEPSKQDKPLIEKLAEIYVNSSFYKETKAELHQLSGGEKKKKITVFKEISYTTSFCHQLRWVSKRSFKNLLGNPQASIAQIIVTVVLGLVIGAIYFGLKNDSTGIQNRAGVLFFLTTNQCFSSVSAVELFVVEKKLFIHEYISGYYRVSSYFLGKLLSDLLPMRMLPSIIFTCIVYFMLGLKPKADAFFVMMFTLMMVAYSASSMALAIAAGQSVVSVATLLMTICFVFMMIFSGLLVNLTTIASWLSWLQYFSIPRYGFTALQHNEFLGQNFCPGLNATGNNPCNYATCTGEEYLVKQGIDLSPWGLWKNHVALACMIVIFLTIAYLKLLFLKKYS

[4] = Solubility in DMSO; assay type: physicochemical
ABCB1 (P-gp) = ABCB1 (P-gp) (Homo sapiens, UniProt P08183); test: Inhibition of ABCB1 in human A2780adr cells at 10 uM pre-incubated for 30 mins followed by calcein AM addition and further incubated for 60 mins by calcein AM assay; assay type: cell-based, A2780 ADR; conditions: probe calcein AM
[5] = biological target: T2, Broad substrate specificity ATP-binding cassette transporter ABCG2 (Homo sapiens, UniProt Q9UNQ0); test: Inhibition of GFP-tagged human BCRP expressed in MDCK2 cells pre-incubated for 30 mins followed by Hoechst 33342 addition and further incubated for 120 mins by Hoechst 33342 accumulation assay; assay type: cell-based, MDCK-II
T2 sequence (Q9UNQ0 whole entry): T1 sequence (Q9UNQ0 whole entry)
Method in brief: (§1)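 MDCK II cells stably carrying human BCRP cDNA C-terminally fused to GFP are washed in KHB, pH 7.4. About 30,000 cells/well are preincubated 30 min at 37 °C with compound up to 10 μM (DMSO ≤0.1%, methanol ≤5% for poorly soluble compounds). Hoechst 33342 is added from a 10 μM solution, and fluorescence (ex 355/em 460) is read every 60 s for 120 min. The steady-state mean (100–109 min) is fitted to a four-parameter logistic curve.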

[6] = biological target: T2, Broad substrate specificity ATP-binding cassette transporter ABCG2; test: Inhibition of GFP-tagged human BCRP expressed in MDCK2 cells up to 10 uM pre-incubated for 30 mins followed by Hoechst 33342 addition and further incubated for 120 mins by Hoechst 33342 accumulation assay; assay type: cell-based; conditions: mdck-ii, 2 h
Method in brief: as §1

[7] = biological target: ATP-dependent translocase ABCB1 (Homo sapiens, UniProt P08183); test: Inhibition of ABCB1 in human A2780adr cells pre-incubated for 30 mins followed by calcein AM addition and further incubated for 60 mins by calcein AM assay; assay type: cell-based, A2780 ADR
[8] = Ratio of GI50 for wild type MDCK2 cells by MTT assay to IC50 for GFP-tagged human BCRP expressed in MDCK2 cells by Hoechst 33342 accumulation assay; parameters: species or system MDCK-II
Method in brief: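 Ratio of two values. […] Read at 570/690 nm as % of medium control; n = 3, each in quadruplicate. IC50 came from Hoechst 33342 accumulation in MDCK II BCRP-GFP cells: 2 h at 37 °C, steady-state fluorescence, four-parameter fit.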

[9] = biological target: T2, Broad substrate specificity ATP-binding cassette transporter ABCG2; test: Inhibition of human BCRP expressed in MDCK2 cells assessed as reversal of multidrug resistance by measuring increase in SN-38-induced cytotoxicity at 5 uM after 72 hrs by MTT assay; assay type: cell-based; conditions: mdck-ii
Method in brief: (§2)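 MDCK II BCRP cells are seeded at 3000/well and allowed to attach for 6 h at 37 °C, 5% CO2. They are then exposed to SN-38 (up to 100 μM) alone or together with 3 μM or 5 μM modulator for 72 h. MDCK II wild-type cells given SN-38 serve as the comparison. MTT is added for 1 h, formazan is dissolved in DMSO, and absorbance is read at 570 nm with 690 nm background.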

[10] = biological target: T2, Broad substrate specificity ATP-binding cassette transporter ABCG2; test: Inhibition of human BCRP expressed in MDCK2 cells assessed as reversal of multidrug resistance by measuring increase in SN-38-induced cytotoxicity at 3 uM after 72 hrs by MTT assay; assay type: cell-based; conditions: mdck-ii
Method in brief: as §2

[11] = Intrinsic cytotoxicity against wild type MDCK2 cells assessed as reduction in cell viability after 72 hrs by MTT assay; assay type: cell-based, Canis lupus familiaris, MDCK-II; conditions: dog
Method in brief: (§3)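 Cells are seeded at 3000/well and allowed to attach for 6 h at 37 °C, 5% CO2. They are then exposed to compound in medium, up to 100 μM final (DMSO ≤1.0%), for 72 h. Controls are medium alone (negative) and 10% DMSO (positive). MTT is added for 1 h, formazan is dissolved in DMSO, and absorbance is read at 570 nm minus 690 nm. Viability is expressed as % of the negative control, and GI50 comes from a variable-slope sigmoidal fit. n = 3, each in quadruplicate.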

BCRP (ABCG2) [12] = biological target: T1, BCRP (ABCG2); test: Potency index, ratio of IC50 for Ko143 to IC50 for compound against GFP-tagged human BCRP expressed in MDCK2 cells by Hoechst 33342 accumulation assay; assay type: cell-based; conditions: MDCK2 cells expressing GFP-tagged human BCRP, probe Hoechst 33342, read-out: Ratio IC50
[13] = Intrinsic cytotoxicity against BCRP expressing MDCK2 cells assessed as reduction in cell viability after 72 hrs by MTT assay; assay type: ADME, cell-based, Canis lupus familiaris, MDCK-II; conditions: dog
Method in brief: as §3

Sequence of ATP-dependent translocase ABCB1 (P08183 whole entry): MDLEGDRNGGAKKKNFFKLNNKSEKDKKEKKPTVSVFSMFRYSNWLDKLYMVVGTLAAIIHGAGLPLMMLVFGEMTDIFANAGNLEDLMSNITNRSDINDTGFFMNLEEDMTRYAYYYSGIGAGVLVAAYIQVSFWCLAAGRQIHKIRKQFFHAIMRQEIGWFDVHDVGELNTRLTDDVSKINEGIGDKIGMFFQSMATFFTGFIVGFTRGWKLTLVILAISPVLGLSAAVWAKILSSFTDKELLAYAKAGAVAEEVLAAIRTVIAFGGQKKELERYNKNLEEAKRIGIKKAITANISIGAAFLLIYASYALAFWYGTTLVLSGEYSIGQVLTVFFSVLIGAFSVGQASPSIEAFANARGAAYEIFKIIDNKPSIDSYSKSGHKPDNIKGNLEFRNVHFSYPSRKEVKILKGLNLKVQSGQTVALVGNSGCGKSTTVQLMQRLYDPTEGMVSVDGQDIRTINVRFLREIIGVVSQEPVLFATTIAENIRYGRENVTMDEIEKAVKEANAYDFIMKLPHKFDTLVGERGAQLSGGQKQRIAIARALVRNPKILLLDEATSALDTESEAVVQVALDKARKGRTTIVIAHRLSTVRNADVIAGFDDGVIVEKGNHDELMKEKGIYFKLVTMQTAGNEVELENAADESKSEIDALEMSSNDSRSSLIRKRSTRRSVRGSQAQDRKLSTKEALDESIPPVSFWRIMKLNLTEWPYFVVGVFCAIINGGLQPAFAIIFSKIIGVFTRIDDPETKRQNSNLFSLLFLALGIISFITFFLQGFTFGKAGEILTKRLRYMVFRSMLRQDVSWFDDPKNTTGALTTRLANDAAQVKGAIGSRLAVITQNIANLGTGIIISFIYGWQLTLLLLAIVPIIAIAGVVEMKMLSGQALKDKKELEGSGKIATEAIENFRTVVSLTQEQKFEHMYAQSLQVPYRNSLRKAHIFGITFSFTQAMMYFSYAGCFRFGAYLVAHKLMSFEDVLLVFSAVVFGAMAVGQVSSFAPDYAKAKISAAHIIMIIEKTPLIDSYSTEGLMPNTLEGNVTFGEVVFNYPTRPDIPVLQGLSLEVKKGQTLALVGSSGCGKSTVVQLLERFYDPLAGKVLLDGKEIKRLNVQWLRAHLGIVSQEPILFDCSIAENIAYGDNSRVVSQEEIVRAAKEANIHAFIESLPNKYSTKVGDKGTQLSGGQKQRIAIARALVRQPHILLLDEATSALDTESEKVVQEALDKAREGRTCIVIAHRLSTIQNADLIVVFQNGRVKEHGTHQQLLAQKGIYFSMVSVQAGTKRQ
Sequence of ABCB1 (P-gp) (P08183 whole entry): as above
Sequence of Multidrug resistance-associated protein 1 (P33527 whole entry): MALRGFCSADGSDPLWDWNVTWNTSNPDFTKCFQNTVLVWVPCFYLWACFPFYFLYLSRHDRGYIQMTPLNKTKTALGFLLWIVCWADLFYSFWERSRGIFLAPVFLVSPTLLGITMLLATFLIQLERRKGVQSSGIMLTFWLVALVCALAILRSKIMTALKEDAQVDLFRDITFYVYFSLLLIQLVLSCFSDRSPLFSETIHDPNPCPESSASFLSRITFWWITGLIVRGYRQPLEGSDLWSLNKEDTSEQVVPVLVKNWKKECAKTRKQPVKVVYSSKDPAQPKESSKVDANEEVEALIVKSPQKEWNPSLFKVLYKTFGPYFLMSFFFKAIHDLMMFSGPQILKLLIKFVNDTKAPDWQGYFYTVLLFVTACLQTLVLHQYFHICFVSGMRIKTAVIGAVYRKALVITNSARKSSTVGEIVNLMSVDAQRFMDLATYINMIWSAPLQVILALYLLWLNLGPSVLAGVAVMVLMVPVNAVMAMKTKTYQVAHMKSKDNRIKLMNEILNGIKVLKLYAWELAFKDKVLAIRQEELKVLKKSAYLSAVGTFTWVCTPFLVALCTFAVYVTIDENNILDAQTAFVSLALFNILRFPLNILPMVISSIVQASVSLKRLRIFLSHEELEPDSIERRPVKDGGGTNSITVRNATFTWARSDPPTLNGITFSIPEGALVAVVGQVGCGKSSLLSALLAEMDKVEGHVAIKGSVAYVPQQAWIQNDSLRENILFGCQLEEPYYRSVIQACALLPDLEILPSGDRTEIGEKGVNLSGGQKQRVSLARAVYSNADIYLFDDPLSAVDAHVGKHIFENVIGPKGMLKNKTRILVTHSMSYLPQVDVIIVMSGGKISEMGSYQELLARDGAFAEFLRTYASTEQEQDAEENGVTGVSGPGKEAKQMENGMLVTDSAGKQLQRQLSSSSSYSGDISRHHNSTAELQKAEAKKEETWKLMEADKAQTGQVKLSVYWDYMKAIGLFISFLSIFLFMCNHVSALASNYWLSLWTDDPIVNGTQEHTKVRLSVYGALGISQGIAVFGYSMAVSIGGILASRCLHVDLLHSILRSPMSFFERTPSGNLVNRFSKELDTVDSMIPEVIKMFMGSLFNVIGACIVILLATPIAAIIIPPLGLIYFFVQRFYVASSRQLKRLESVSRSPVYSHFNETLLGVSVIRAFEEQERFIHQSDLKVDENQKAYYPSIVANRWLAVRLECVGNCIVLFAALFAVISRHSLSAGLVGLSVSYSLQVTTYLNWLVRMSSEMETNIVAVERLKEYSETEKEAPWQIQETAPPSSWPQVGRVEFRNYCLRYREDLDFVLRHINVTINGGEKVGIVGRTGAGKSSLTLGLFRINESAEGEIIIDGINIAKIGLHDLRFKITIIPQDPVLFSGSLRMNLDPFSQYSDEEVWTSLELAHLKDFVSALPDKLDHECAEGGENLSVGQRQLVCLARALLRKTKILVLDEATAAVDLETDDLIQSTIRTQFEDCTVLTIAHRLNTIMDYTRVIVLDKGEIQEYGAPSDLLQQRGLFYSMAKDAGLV

Compound	inhibition (INH) [1]	solubility [2]	Emax at 2 h (BCRP (ABCG2) [3])	solubility [4]	inhibition at 1 h, 10 µM (ABCB1 (P-gp))	IC50 [5]	inhibition (INH) [6]	IC50 [7]	Ratio [8]	inhibition (INH) [9]	inhibition (INH) [10]	GI50 at 72 h [11]	selectivity ratio (BCRP (ABCG2) [12])	GI50 at 72 h [13]
CCCc1ccc(-n2nnc(-c3ccccc3NC(=O)c3ccc([N+](=O)[O-])cc3)n2)cc1	Not Active	Insoluble	63%	> 10 mM	< 25%	184 nM	–	–	–	–	–	–	–	–
O=C(Nc1ccccc1-c1nnn(-c2ccc(C(F)(F)F)cc2)n1)c1ccc([N+](=O)[O-])cc1	Not Active	Insoluble	–	> 10 mM	< 25%	–	Not Active	–	–	–	–	–	–	–
Cc1ccc(-n2nnc(-c3ccccc3NC(=O)c3ccc([N+](=O)[O-])cc3)n2)cc1	Not Active	Insoluble	71%	> 10 mM	< 25%	100 nM	–	–	–	–	–	–	–	–
CCOc1ccc(-n2nnc(-c3ccccc3NC(=O)c3ccc([N+](=O)[O-])cc3)n2)cc1	Not Active	Insoluble	–	> 10 mM	< 25%	–	Not Active	–	–	–	–	–	–	–
COc1ccccc1-n1nnc(-c2ccccc2NC(=O)c2ccc([N+](=O)[O-])cc2)n1	Not Active	Insoluble	102%	> 10 mM	< 25%	261 nM	–	–	–	–	–	–	–	–
COc1cccc(-n2nnc(-c3ccccc3NC(=O)c3ccc([N+](=O)[O-])cc3)n2)c1	Not Active	Insoluble	58%	> 10 mM	< 25%	78.9 nM	–	–	–	–	–	–	–	–
COc1ccc(-n2nnc(-c3ccccc3NC(=O)c3ccc([N+](=O)[O-])cc3)n2)cc1	Not Active	Insoluble	61%	> 10 mM	< 25%	118 nM	–	–	–	–	–	–	–	–
CCCc1ccc(-n2nnc(-c3ccccc3NC(=O)c3ccc(C(F)(F)F)cc3)n2)cc1	Not Active	Insoluble	–	> 10 mM	< 25%	–	Not Active	–	–	–	–	–	–	–
O=C(Nc1ccccc1-c1nnn(-c2ccc(C(F)(F)F)cc2)n1)c1ccc(C(F)(F)F)cc1	Not Active	Insoluble	–	> 10 mM	< 25%	–	Not Active	–	–	–	–	–	–	–
Cc1ccc(-n2nnc(-c3ccccc3NC(=O)c3ccc(C(F)(F)F)cc3)n2)cc1	Not Active	Insoluble	65%	> 10 mM	< 25%	137 nM	–	–	–	–	–	–	–	–
CCOc1ccc(-n2nnc(-c3ccccc3NC(=O)c3ccc(C(F)(F)F)cc3)n2)cc1	Not Active	Insoluble	–	> 10 mM	< 25%	–	Not Active	–	–	–	–	–	–	–
COc1ccccc1-n1nnc(-c2ccccc2NC(=O)c2ccc(C(F)(F)F)cc2)n1	Not Active	Insoluble	100%	> 10 mM	≥ 25%	451 nM	–	11 µM	–	–	–	–	–	–
COc1cccc(-n2nnc(-c3ccccc3NC(=O)c3ccc(C(F)(F)F)cc3)n2)c1	Not Active	Insoluble	100%	> 10 mM	< 25%	11200 nM	–	–	–	–	–	–	–	–
COc1ccc(-n2nnc(-c3ccccc3NC(=O)c3ccc(C(F)(F)F)cc3)n2)cc1	Not Active	Insoluble	93%	> 10 mM	< 25%	106 nM	–	–	–	–	–	–	–	–
COc1ccc(C(=O)Nc2ccccc2-c2nnn(-c3ccc(C(F)(F)F)cc3)n2)cc1OC	Not Active	Insoluble	85%	> 10 mM	< 25%	269 nM	–	–	–	–	–	–	–	–
CCOc1ccc(-n2nnc(-c3ccccc3NC(=O)c3ccc(OC)c(OC)c3)n2)cc1	Not Active	Insoluble	106%	> 10 mM	≥ 25%	201 nM	–	32.8 µM	–	–	–	–	–	–
COc1ccc(-n2nnc(-c3ccccc3NC(=O)c3ccc(OC)c(OC)c3)n2)cc1	Not Active	Insoluble	107%	> 10 mM	≥ 25%	117 nM	–	37.2 µM	–	–	–	–	–	–
COc1ccc(C(=O)Nc2ccccc2-c2nnn(-c3ccc(C(F)(F)F)cc3)n2)cc1	Not Active	Insoluble	102%	> 10 mM	< 25%	73 nM	–	–	500	Active	Active	34.4 µM	2	40.2 µM
COc1ccc(C(=O)Nc2ccccc2-c2nnn(-c3ccccc3OC)n2)cc1	Not Active	Insoluble	88%	> 10 mM	≥ 25%	180 nM	–	7.73 µM	–	–	–	–	–	–
CCCc1ccc(-n2nnc(-c3ccccc3NC(=O)c3ccc(OC)cc3)n2)cc1	Not Active	Insoluble	88%	> 10 mM	< 25%	64.2 nM	–	–	1000	–	–	63.2 µM	2	61.8 µM
CCCc1ccc(C(=O)Nc2ccccc2-c2nnn(-c3ccc(OC)cc3)n2)cc1	Not Active	Insoluble	91%	> 10 mM	< 25%	79.4 nM	–	–	1000	–	–	77.6 µM	2	60.9 µM
O=C(Nc1ccccc1C(=O)Nc1ccc(CCN2CCc3ccccc3C2)cc1)c1cnc2ccccc2c1	–	–	–	–	–	721 nM	–	–	–	–	–	–	–	–
